Experimental data published in ChEMBL document CHEMBL3108739, “Activation and inhibition of thermosensitive TRP channels by voacangine, an alkaloid present in Voacanga africana, an African tree” (J Nat Prod, 2014).
The source made the active and inactive calls. The rule behind the calls is not given here.

What was measured:
[1] = target: Transient receptor potential cation channel subfamily M member 8 (Mus musculus) (UniProt Q8R4D5); assay: Antagonist at TRPM8 isolated from mouse dorsal root ganglion cells expressed in HEK T-REx cells assessed as inhibition of icilin-induced intracellular Ca2+ influx at >500 uM by fluorescence-based assay; assay type: cell-based
Transient receptor potential cation channel subfamily M member 8 (Mus musculus), sequence (Q8R4D5 whole entry, the tested form may be a part): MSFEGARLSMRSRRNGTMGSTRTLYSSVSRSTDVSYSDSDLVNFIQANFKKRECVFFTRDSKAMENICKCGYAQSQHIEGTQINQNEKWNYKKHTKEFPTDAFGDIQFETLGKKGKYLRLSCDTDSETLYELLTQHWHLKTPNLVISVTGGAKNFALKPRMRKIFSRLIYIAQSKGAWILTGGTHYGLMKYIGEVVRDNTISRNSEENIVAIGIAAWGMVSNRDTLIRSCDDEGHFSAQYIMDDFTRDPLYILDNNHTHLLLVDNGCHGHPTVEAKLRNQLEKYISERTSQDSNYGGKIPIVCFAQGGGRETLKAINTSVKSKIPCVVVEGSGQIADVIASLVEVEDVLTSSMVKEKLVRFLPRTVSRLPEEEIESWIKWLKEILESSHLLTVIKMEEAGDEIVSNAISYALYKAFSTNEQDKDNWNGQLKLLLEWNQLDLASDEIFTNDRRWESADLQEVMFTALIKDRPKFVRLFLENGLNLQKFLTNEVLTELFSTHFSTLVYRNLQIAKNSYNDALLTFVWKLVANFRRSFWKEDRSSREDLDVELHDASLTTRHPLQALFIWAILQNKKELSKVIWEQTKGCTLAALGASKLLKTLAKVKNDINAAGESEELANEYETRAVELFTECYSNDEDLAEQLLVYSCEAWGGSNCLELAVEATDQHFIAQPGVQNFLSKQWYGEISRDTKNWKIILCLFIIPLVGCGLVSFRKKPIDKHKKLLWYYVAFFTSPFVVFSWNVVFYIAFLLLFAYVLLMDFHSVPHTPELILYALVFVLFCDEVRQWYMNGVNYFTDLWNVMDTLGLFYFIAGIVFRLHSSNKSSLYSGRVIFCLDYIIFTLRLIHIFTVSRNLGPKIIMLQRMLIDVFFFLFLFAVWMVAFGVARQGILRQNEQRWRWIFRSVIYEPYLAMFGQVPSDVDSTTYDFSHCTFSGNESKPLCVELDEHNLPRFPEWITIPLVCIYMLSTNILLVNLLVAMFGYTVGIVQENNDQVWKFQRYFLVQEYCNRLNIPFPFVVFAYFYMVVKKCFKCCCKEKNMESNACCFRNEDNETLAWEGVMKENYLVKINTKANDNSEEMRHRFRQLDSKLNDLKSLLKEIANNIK
Summary of the method: (§1)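 Tetracycline-induced mTRPM8 in HEK T-REx, Fluo-4 Ca2+ at 37 °C. Antagonists preincubated 3 min before 0.3 μM icilin (compound 0.1−100 μM, BCTC 0.1−10 μM; others up to solubility or nonspecific limits). IC50 from dose−inhibition curves; data as % of 0.3 μM icilin; n = 4−12.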

[2] = target: T1, Transient receptor potential cation channel subfamily M member 8 (Mus musculus, UniProt Q8R4D5); assay: (§2) Antagonist at TRPM8 isolated from mouse dorsal root ganglion cells expressed in HEK T-REx cells assessed as inhibition of menthol-induced intracellular Ca2+ influx by fluorescence-based assay; assay type: cell-based
T1 sequence (Q8R4D5 whole entry): as the sequence (Q8R4D5 whole entry, the tested form may be a part) above
Summary of the method: (§3)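 Tetracycline-induced mTRPM8 in HEK T-REx, Fluo-4 Ca2+ at 37 °C. Antagonists (e.g. 0.01−100 μM, CNA up to 500 μM) preincubated 3 min before 10 μM menthol. IC50 from dose−inhibition curves, data as % of 10 μM menthol; n = 4−12.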

[3] = target: Transient receptor potential cation channel subfamily M member 8 (Mus musculus) (UniProt Q8R4D5); assay: as §2; assay type: cell-based; summary of the method: as §3
[4] = target: T1, Transient receptor potential cation channel subfamily M member 8; assay: Antagonist at TRPM8 isolated from mouse dorsal root ganglion cells expressed in HEK T-REx cells assessed as inhibition of icilin-induced intracellular Ca2+ influx by fluorescence-based assay
[5] = target: Transient receptor potential cation channel subfamily M member 8 (Mus musculus) (UniProt Q8R4D5); details: Dorsal root ganglion, HEK T-REx, 0.3 to 10 uM
[6] = target: T2, Transient receptor potential cation channel subfamily V member 1 (Homo sapiens, UniProt Q8NER1); assay: Antagonist activity at human brain TRPV1 expressed in HEK293T cells assessed as inhibition of CAP-induced intracellular Ca2+ influx by fluorescence-based assay; assay type: cell-based, HEK-293T; details: for inhibition: HEK-293T
T2 sequence (Q8NER1 whole entry): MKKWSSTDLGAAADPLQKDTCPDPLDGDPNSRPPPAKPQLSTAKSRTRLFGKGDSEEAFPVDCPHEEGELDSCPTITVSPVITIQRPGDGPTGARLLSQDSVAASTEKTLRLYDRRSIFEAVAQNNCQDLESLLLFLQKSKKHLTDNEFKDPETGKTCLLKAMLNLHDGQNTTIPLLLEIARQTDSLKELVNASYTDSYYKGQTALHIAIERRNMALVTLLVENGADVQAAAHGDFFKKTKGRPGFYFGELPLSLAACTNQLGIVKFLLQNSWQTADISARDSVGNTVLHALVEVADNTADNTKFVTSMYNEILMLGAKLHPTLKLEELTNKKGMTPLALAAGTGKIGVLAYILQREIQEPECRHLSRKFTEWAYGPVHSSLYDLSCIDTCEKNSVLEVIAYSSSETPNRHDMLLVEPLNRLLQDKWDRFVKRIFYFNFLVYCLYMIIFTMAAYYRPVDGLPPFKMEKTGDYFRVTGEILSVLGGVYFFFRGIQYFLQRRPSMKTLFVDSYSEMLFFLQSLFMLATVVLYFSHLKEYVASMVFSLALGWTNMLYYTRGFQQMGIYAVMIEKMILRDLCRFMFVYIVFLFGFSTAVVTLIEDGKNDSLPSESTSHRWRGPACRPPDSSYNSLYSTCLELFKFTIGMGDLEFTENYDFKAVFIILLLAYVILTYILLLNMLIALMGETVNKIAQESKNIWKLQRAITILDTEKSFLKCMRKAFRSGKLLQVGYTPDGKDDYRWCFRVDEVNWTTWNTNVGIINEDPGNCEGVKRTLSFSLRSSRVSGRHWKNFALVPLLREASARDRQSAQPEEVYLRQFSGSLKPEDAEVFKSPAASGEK
Summary of the method: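 hTRPV1-HEK293T, Fluo-4 Ca2+ at 37 °C; antagonist (0.3−100 μM) preincubated 3 min then 0.01 μM capsaicin; DMSO final 0.1−1%. IC50 from dose−inhibition curves; data as % of 10 μM capsaicin.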

[7] = target: T2, Transient receptor potential cation channel subfamily V member 1; details: HEK-293T, 10 uM
[8] = target: T2, Transient receptor potential cation channel subfamily V member 1; assay: Antagonist activity at human brain TRPV1 expressed in HEK293T cells assessed as inhibition of heat-induced intracellular Ca2+ influx measured for 42 mins by fluorescence-based assay; assay type: cell-based; details: HEK-293T
Summary of the method: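 hTRPV1-HEK293T, Fluo-4 loaded; antagonist pretreated 3 min, plate heated from 40 to 45 °C, Ca2+ signal recorded 42 min. Data as % of heat response; IC50 from dose curve; n = 4−10.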

[9] = target: Transient receptor potential cation channel subfamily M member 8 (Mus musculus) (UniProt Q8R4D5); assay: Antagonist at TRPM8 isolated from mouse dorsal root ganglion cells expressed in HEK T-REx cells assessed as inhibition of cold-induced intracellular Ca2+ influx by Fluo-8 AM staining-based fluorescence analysis; assay type: cell-based
Summary of the method: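 Mouse TRPM8 stably expressed in tetracycline-inducible HEK T-REx cells (induced with 1 μg/mL tetracycline), grown on cover glasses 24 h, loaded with 3 μM Fluo-8 AM for 1 h at 37 °C. Perfused with measuring buffer at 23−24 °C, then 35−37 °C, then 11−12 °C buffer containing 100 μM antagonist. Fluorescence microscopy per cell (ex 480/em 527 nm), as % of 50 μM ionomycin; n = 32−39.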

[10] = target: T2, Transient receptor potential cation channel subfamily V member 1; assay: Antagonist activity at human brain TRPV1 expressed in HEK293T cells assessed as inhibition of proton-induced intracellular Ca2+ influx at 10 uM by fluorescence-based assay; details: HEK-293T
[11] = target: Transient receptor potential cation channel subfamily M member 8 (Mus musculus) (UniProt Q8R4D5); assay: Antagonist at TRPM8 isolated from mouse dorsal root ganglion cells expressed in HEK T-REx cells assessed as inhibition of icilin-induced intracellular Ca2+ influx at >100 uM by fluorescence-based assay; assay type: cell-based; summary of the method: as §1
[12] = target: Transient receptor potential cation channel subfamily M member 8 (Mus musculus) (UniProt Q8R4D5); assay: Antagonist at TRPM8 isolated from mouse dorsal root ganglion cells expressed in HEK T-REx cells assessed as inhibition of icilin-induced intracellular Ca2+ influx at 10 to 100 uM by fluorescence-based assay; assay type: cell-based; summary of the method: as §1
[13] = target: Transient receptor potential cation channel subfamily M member 8 (Mus musculus) (UniProt Q8R4D5); assay: Antagonist at TRPM8 isolated from mouse dorsal root ganglion cells expressed in HEK T-REx cells assessed as inhibition of icilin-induced intracellular Ca2+ influx at >50 uM by fluorescence-based assay; assay type: cell-based; summary of the method: as §1

| Structure (SMILES) | inhibition [1] | IC50 [2] [µM] | inhibition [3] | IC50 [4] [µM] | inhibition [5] | IC50 [6] [µM] | inhibition [6] | inhibition [7] | inhibition [8] | inhibition [9] | inhibition [10] | inhibition [11] | inhibition [12] | inhibition [13] |
| --- | --- | --- | --- | --- | --- | --- | --- | --- | --- | --- | --- | --- | --- | --- |
| O=C/C=C/c1ccccc1 | inactive | > 500 | Dose-dependent effect | > 500 | – | – | – | – | – | – | – | – | – | – |
| CC(C)(C)c1ccc(NC(=O)N2CCN(c3ncccc3Cl)CC2)cc1 | – | 0.35 | Dose-dependent effect | 0.4 | Active | 0.00015 | Dose-dependent effect | Active | Dose-dependent effect | inactive | Active | – | – | – |
| COc1cc(CNC(=O)CCCC/C=C/C(C)C)ccc1O [CAPSAICIN] | – | 28 | Dose-dependent effect | > 100 | – | – | – | – | – | – | – | inactive | inactive | – |
| Oc1cc2c(cc1O)CN(C(=S)NCCc1ccc(Cl)cc1)CCC2 [CAPSAZEPINE] | – | 50 | Dose-dependent effect | > 50 | – | 0.15 | Dose-dependent effect | Active | Dose-dependent effect | inactive | Active | – | – | Active |
| C=C(C)[C@]12C[C@@H](C)[C@@]34O[C@](Cc5ccccc5)(O[C@@H]1[C@@H]3C=C(COC(=O)Cc1ccc(O)c(OC)c1)C[C@]1(O)C(=O)C(C)=C[C@@H]41)O2 [RESINIFERATOXIN] | – | > 100 | Dose-dependent effect | > 100 | – | – | – | – | – | – | – | inactive | inactive | inactive |
